Reference: ChEMBL document CHEMBL3525900, “Pharmacokinetics, distribution, and metabolism of [14C]sunitinib in rats, monkeys, and humans” (Drug Metab Dispos, 2012)

What was measured:
[1] = Drug excretion in urine of male Sprague-Dawley rat at 15 mg/kg, po administered as single dose by liquid scintillation counting; format: ADME, organism-based; parameters: dose 15 mg/kg, dosed compound name [14C]Sunitinib, route oral; settings: in vivo
[2] = Drug excretion in feces of female Sprague-Dawley rat at 5 mg/kg, iv administered as single dose by liquid scintillation counting; format: ADME, organism-based; parameters: dose 5 mg/kg, dosed compound name [14C]Sunitinib, route intravenous; settings: in vivo
[3] = Drug excretion in urine of female Sprague-Dawley rat at 5 mg/kg, iv administered as single dose by liquid scintillation counting; format: ADME, organism-based; parameters: dose 5 mg/kg, dosed compound name [14C]Sunitinib, route intravenous; settings: in vivo
[4] = Drug excretion in feces of female cynomolgus monkey at 6 mg/kg, po administered as single dose by liquid scintillation counting; format: ADME, organism-based, Macaca fascicularis; parameters: dose 6 mg/kg, dosed compound name [14C]Sunitinib, route oral; settings: in vivo
[5] = AUC (0 to infinity) in female Sprague-Dawley rat plasma at 15 mg/kg, po administered as single dose by LC/MS/MS analysis; format: ADME, organism-based; parameters: time infinity, dose 15 mg/kg, dosed compound name [14C]Sunitinib, route oral
How it was run: (§1)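 Single dose of [14C]sunitinib L-malate as free base, 50 µCi/kg. IV dose was 5 mg/kg by tail vein in 5 females. Oral dose was 15 mg/kg by gavage in 3 females and 3 males. Total radioactivity was by scintillation counting. […] Cmax was read from raw data, t½ by log-linear regression, AUC by linear trapezoidal rule.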

[6] = Apparent terminal half life in female Sprague-Dawley rat plasma at 15 mg/kg, po administered as single dose by LC/MS/MS analysis; format: ADME, organism-based; parameters: dose 15 mg/kg, dosed compound name [14C]Sunitinib, route oral; settings: read-out: t1/2 lambda z (converted); how it was run: as §1
[7] = Cmax in male Sprague-Dawley rat plasma at 15 mg/kg, po administered as single dose by LC/MS/MS analysis; format: ADME, organism-based; parameters: dose 15 mg/kg, dosed compound name [14C]Sunitinib, route oral; how it was run: as §1
[8] = Tmax in male Sprague-Dawley rat plasma at 15 mg/kg, po administered as single dose by LC/MS/MS analysis; format: ADME, organism-based; parameters: dose 15 mg/kg, dosed compound name [14C]Sunitinib, route oral
[9] = AUC (0 to infinity) in male Sprague-Dawley rat plasma at 15 mg/kg, po administered as single dose by LC/MS/MS analysis; format: ADME, organism-based; parameters: time infinity, dose 15 mg/kg, dosed compound name [14C]Sunitinib, route oral; how it was run: as §1
[10] = Apparent terminal half life in male Sprague-Dawley rat plasma at 15 mg/kg, po administered as single dose by LC/MS/MS analysis; format: ADME, organism-based; parameters: dose 15 mg/kg, dosed compound name [14C]Sunitinib, route oral; settings: read-out: t1/2 lambda z (converted); how it was run: as §1
[11] = Cmax in female Sprague-Dawley rat plasma at 5 mg/kg, iv administered as single dose by LC/MS/MS analysis; format: ADME, organism-based; parameters: dose 5 mg/kg, dosed compound name [14C]Sunitinib, route intravenous; how it was run: as §1
[12] = AUC (0 to infinity) in female Sprague-Dawley rat plasma at 5 mg/kg, iv administered as single dose by LC/MS/MS analysis; format: ADME, organism-based; parameters: time infinity, dose 5 mg/kg, dosed compound name [14C]Sunitinib, route intravenous; how it was run: as §1
[13] = Apparent terminal half life in female Sprague-Dawley rat plasma at 5 mg/kg, iv administered as single dose by LC/MS/MS analysis; format: ADME, organism-based; parameters: dose 5 mg/kg, dosed compound name [14C]Sunitinib, route intravenous; settings: read-out: t1/2 lambda z (converted); how it was run: as §1
[14] = Clearance in female Sprague-Dawley rat plasma at 5 mg/kg, iv administered as single dose by LC/MS/MS analysis; format: ADME, organism-based; parameters: dose 5 mg/kg, dosed compound name [14C]Sunitinib, route intravenous
How it was run: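 Female rats (5) were given a single tail-vein bolus of [14C]sunitinib L-malate at 5 mg/kg free base (50 µCi/kg). […] Parameters were noncompartmental, with AUC by the linear trapezoidal rule.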

[15] = Volume of distribution at steady state in female Sprague-Dawley rat plasma at 5 mg/kg, iv administered as single dose by LC/MS/MS analysis; format: ADME, organism-based; parameters: dose 5 mg/kg, dosed compound name [14C]Sunitinib, route intravenous; settings: read-out: Vdss
[16] = Cmax in human plasma at 50 mg, po administered as single dose by LC/MS/MS analysis; format: ADME, organism-based; parameters: dose 50 mg, route oral, dosed compound name [14C]Sunitinib
How it was run: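 This was an open-label, single-dose, single-centre phase I study in eight male subjects. Each received one oral 50 mg dose of [14C]sunitinib (100 µCi). Plasma sunitinib was measured by a validated LC-MS-MS method. Cmax was read directly from the raw concentration–time data.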

[17] = Tmax in human plasma at 50 mg, po administered as single dose by LC/MS/MS analysis; format: ADME, organism-based; parameters: dosed compound name [14C]Sunitinib
[18] = AUC (0 to infinity) in human plasma at 50 mg, po administered as single dose by LC/MS/MS analysis; format: ADME, organism-based; parameters: dose 50 mg, route oral, time infinity, dosed compound name [14C]Sunitinib
How it was run: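 Open-label phase I study in 8 subjects given one 50 mg oral dose of [14C]sunitinib (100 µCi). Plasma total radioactivity was counted by scintillation on triplicate 0.25 mL aliquots. Sunitinib was quantified by LC-MS-MS. Noncompartmental analysis: Cmax read directly, terminal t½ = ln(2)/slope of the log-concentration regression, AUC by linear trapezoidal rule to the last detectable concentration.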

[19] = Terminal half life in human plasma at 50 mg, po administered as single dose by LC/MS/MS analysis; format: ADME, organism-based; parameters: dosed compound name [14C]Sunitinib; settings: read-out: beta t1/2 (converted)
[20] = Apparent oral clearance in human plasma at 50 mg, po administered as single dose by LC/MS/MS analysis; format: ADME, organism-based; parameters: dosed compound name [14C]Sunitinib
[21] = Cmax in female cynomolgus monkey plasma at 6 mg/kg, po administered as single dose by LC/MS/MS analysis; format: ADME, organism-based, Macaca fascicularis; parameters: dose 6 mg/kg, dosed compound name [14C]Sunitinib, route oral
How it was run: (§2)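 Cynomolgus monkeys were given a single oral gavage of [14C]sunitinib L-malate at 6 mg/kg (37 µCi/kg). Heparinized femoral-vein blood was taken at pre-dose and 0.5–336 h. […] Cmax was read directly from the raw concentration data.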

[22] = Tmax in female cynomolgus monkey plasma at 6 mg/kg, po administered as single dose by LC/MS/MS analysis; format: ADME, organism-based, Macaca fascicularis; parameters: dose 6 mg/kg, dosed compound name [14C]Sunitinib, route oral
[23] = AUC (0 to infinity) in female cynomolgus monkey plasma at 6 mg/kg, po administered as single dose by LC/MS/MS analysis; format: ADME, organism-based, Macaca fascicularis; parameters: time infinity, dose 6 mg/kg, dosed compound name [14C]Sunitinib, route oral
How it was run: (§3)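 Cynomolgus monkeys of both sexes received one oral gavage of [14C]sunitinib L-malate at 6 mg/kg (37 µCi/kg). Femoral-vein blood was taken into heparin from 0.5 to 336 h. Plasma was kept cold and protected from light, then stored at -80 °C. Total radioactivity was by scintillation counting and sunitinib by methanol-extraction LC-MS-MS. Cmax was from raw data, t½ from the log-linear terminal slope, AUC(0-∞) by linear trapezoidal rule.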

[24] = Terminal half life in female cynomolgus monkey plasma at 6 mg/kg, po administered as single dose by LC/MS/MS analysis; format: ADME, organism-based, Macaca fascicularis; parameters: dose 6 mg/kg, dosed compound name [14C]Sunitinib, route oral; settings: read-out: beta t1/2 (converted)
[25] = Cmax in male cynomolgus monkey plasma at 6 mg/kg, po administered as single dose by LC/MS/MS analysis; format: ADME, organism-based, Macaca fascicularis; parameters: dose 6 mg/kg, dosed compound name [14C]Sunitinib, route oral; how it was run: as §2
[26] = Tmax in male cynomolgus monkey plasma at 6 mg/kg, po administered as single dose by LC/MS/MS analysis; format: ADME, organism-based, Macaca fascicularis; parameters: dose 6 mg/kg, dosed compound name [14C]Sunitinib, route oral
[27] = AUC (0 to infinity) in male cynomolgus monkey plasma at 6 mg/kg, po administered as single dose by LC/MS/MS analysis; format: ADME, organism-based, Macaca fascicularis; parameters: time infinity, dose 6 mg/kg, dosed compound name [14C]Sunitinib, route oral; how it was run: as §3
[28] = Terminal half life in male cynomolgus monkey plasma at 6 mg/kg, po administered as single dose by LC/MS/MS analysis; format: ADME, organism-based, Macaca fascicularis; parameters: dose 6 mg/kg, dosed compound name [14C]Sunitinib, route oral; settings: read-out: beta t1/2 (converted)
[29] = Retention time of compound by LC/MS/MS analysis; format: physicochemical; parameters: dosed compound name [14C]Sunitinib
[30] = Cmax in female Sprague-Dawley rat plasma at 15 mg/kg, po administered as single dose by LC/MS/MS analysis; format: ADME, organism-based; parameters: dose 15 mg/kg, dosed compound name [14C]Sunitinib, route oral; how it was run: as §1
[31] = Tmax in female Sprague-Dawley rat plasma at 15 mg/kg, po administered as single dose by LC/MS/MS analysis; format: ADME, organism-based; parameters: dose 15 mg/kg, dosed compound name [14C]Sunitinib, route oral
[32] = Drug excretion in urine of female cynomolgus monkey at 6 mg/kg, po administered as single dose by liquid scintillation counting; format: ADME, organism-based, Macaca fascicularis; parameters: dose 6 mg/kg, dosed compound name [14C]Sunitinib, route oral; settings: in vivo
[33] = Drug excretion in feces of male cynomolgus monkey at 6 mg/kg, po administered as single dose by liquid scintillation counting; format: ADME, organism-based, Macaca fascicularis; parameters: dose 6 mg/kg, dosed compound name [14C]Sunitinib, route oral; settings: in vivo
[34] = Drug excretion in urine of male cynomolgus monkey at 6 mg/kg, po administered as single dose by liquid scintillation counting; format: ADME, organism-based, Macaca fascicularis; parameters: dose 6 mg/kg, dosed compound name [14C]Sunitinib, route oral; settings: in vivo
[35] = Drug excretion in feces of female Sprague-Dawley rat at 15 mg/kg, po administered as single dose by liquid scintillation counting; format: ADME, organism-based; parameters: dose 15 mg/kg, dosed compound name [14C]Sunitinib, route oral; settings: in vivo
[36] = Drug excretion in urine of female Sprague-Dawley rat at 15 mg/kg, po administered as single dose by liquid scintillation counting; format: ADME, organism-based; parameters: dose 15 mg/kg, dosed compound name [14C]Sunitinib, route oral; settings: in vivo
[37] = Drug excretion in feces of male Sprague-Dawley rat at 15 mg/kg, po administered as single dose by liquid scintillation counting; format: ADME, organism-based; parameters: dose 15 mg/kg, dosed compound name [14C]Sunitinib, route oral; settings: in vivo
[38] = Drug excretion in feces of human at 50 mg, po administered as single dose by liquid scintillation counting; settings: in vivo
[39] = Drug excretion in urine of human at 50 mg, po administered as single dose by liquid scintillation counting; settings: in vivo

Compound recovery [1]: 0.5%
Compound recovery [2]: 22.6%
Compound recovery [3]: 0.3%
Compound recovery [4]: 9.2%
AUC(0-inf) [5]: 24000 ng·h/mL
half-life [6]: 7.2 h
Cmax [7]: 963 ng/mL
Tmax [8]: 3 h
AUC(0-inf) [9]: 11800 ng·h/mL
half-life [10]: 8 h
Cmax [11]: 1820 ng/mL
AUC(0-inf) [12]: 7200 ng·h/mL
half-life [13]: 7.4 h
clearance [14]: 13 mL/min/kg
Vd [15]: 3.36 L/kg
Cmax [16]: 24.4 ng/mL
Tmax [17]: 8 h
AUC(0-inf) [18]: 1060 ng·h/mL
half-life [19]: 50.9 h
CL/F [20]: 832 mL/min
Cmax [21]: 83 ng/mL
Tmax [22]: 4 h
AUC(0-inf) [23]: 1100 ng·h/mL
half-life [24]: 16 h
Cmax [25]: 92 ng/mL
Tmax [26]: 5 h
AUC(0-inf) [27]: 1450 ng·h/mL
half-life [28]: 18 h
Retention_time [29]: 4 min
Cmax [30]: 1250 ng/mL
Tmax [31]: 4 h
Compound recovery [32]: 0.2%
Compound recovery [33]: 8.8%
Compound recovery [34]: 0.2%
Compound recovery [35]: 11.5%
Compound recovery [36]: 0.6%
Compound recovery [37]: 5.8%
Compound recovery [38]: 13.6%
Compound recovery [39]: 6.4%
SMILES: CCN(CC)CCNC(=O)c1c(C)[nH]c(/C=C2\C(=O)Nc3ccc(F)cc32)c1C [SUNITINIB]
